The values below come from ChEMBL document CHEMBL3351579, “Structural optimization of a retrograde trafficking inhibitor that protects cells from infections by human polyoma- and papillomaviruses” (Bioorg Med Chem, 2014).

Calls of active or inactive are those of the source. The rule behind the calls is not given here.

The test system of test [1] is Human papillomavirus type 16. Put plainly: Antiviral activity against HPV16 pseudovirus expressing HcRed reporter infected in HeLa-M cells assessed as reduction in viral infectivity pre-incubated for 0.5 hrs with compound before viral infection for 72 hrs by flow cytometry. In kind it is functional, organism-based. To be noted: Human papillomavirus 16, HeLaM. The method, boiled down: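 HeLa M cells in DMEM with 10% FBS and 10 mM Hepes pH 7.5, pretreated with compound from 1:2 serial dilutions of a 2500x DMSO stock, final DMSO 0.04%. Challenged with HcRed-reporter HPV16 pseudovirus. Cells fixed in 4% PFA and HcRed-positive cells scored by flow cytometry. IC50 from three independent experiments.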
On the technique in general: A flow cytometer gives signals particle by particle.

The subject of test [2] is Human papillomavirus type 16. Put plainly: Inhibition of retrograde transport of HPV16 pseudovirus expressing HcRed reporter infected in SVG-A cells assessed as reduction in co-localization of viral capsid protein L1 and golgi protein TGN46 pre-incubated for 0.5 hrs with compound before viral infection for 1 hr followed by incubation with compound at 0.1 mM for 16 hrs by proximity ligation assay. Particulars: Human papillomavirus 16. It counts as functional, organism-based.

Test [3] has as its system JC polyomavirus. Description: Inhibition of retrograde transport of JC polyomavirus Mad1-SVEdelta infected in SVG-A cells assessed as reduction in co-localization of viral capsid protein VP1 and ER protein PDI pre-incubated for 0.5 hrs with compound before viral infection for 1 hr followed by incubation with compound at 0.1 mM for 8 hrs by proximity ligation assay. It counts as functional, cell-based. The method, boiled down: (§1)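 SVG-A cells in MEM with 10% FBS were pretreated 0.5 h, then given JCPyV Mad1-SVEΔ at MOI 100 for 1 h at 37°C. After washing, compound (0.05 or 0.1 mM) or vehicle was re-added for 8 h at 37°C. Cells were fixed (4% PFA), permeabilised (0.5% Triton, 0.5 h) and blocked (5% donkey serum), then stained overnight at 4°C with rabbit anti-VP1 (1:1,000) plus mouse anti-PDI (1:100). Read-out: proximity ligation, confocal maximal z-projections.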

The test system of test [4] is JC polyomavirus. Put plainly: Antiviral activity against JC polyomavirus Mad1-SVEdelta infected in SVG-A cells assessed as reduction in viral infectivity pre-incubated for 0.5 hrs with compound before viral infection for 72 hrs by flow cytometry. It counts as functional, cell-based. Summed up:
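JCPyV infection of SVG-A cells (1 × 10^5 per well, seeded overnight at 37°C) after 0.5 h pretreatment with compound from 1:2 serial dilutions of a 2500x DMSO stock, final DMSO 0.04%. Virus at MOI 0.25 with compound present for 72 h. Cells fixed in 4% PFA and permeabilized in 1% Triton X-100. Stained with Alexa Fluor-labeled anti-VP1 antibody, infected cells scored by flow cytometry. IC50 from three independent experiments.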

Test [5] concerns JC polyomavirus. Put plainly: Antiviral activity against JC polyomavirus Mad1-SVEdelta infected in SVG-A cells assessed as viral infectivity level pre-incubated for 0.5 hrs with 25 uM compound before viral infection for 72 hrs by flow cytometry relative to DMSO control. In kind it is functional.
Test [6] has as its system JC polyomavirus. Description: Inhibition of retrograde transport of JC polyomavirus Mad1-SVEdelta infected in SVG-A cells assessed as reduction in co-localization of viral capsid protein VP1 and ER protein PDI pre-incubated for 0.5 hrs with compound before viral infection for 1 hr followed by incubation with compound at 0.05 mM for 8 hrs by proximity ligation assay. In kind it is functional, cell-based. Summed up:
as §1

Test [7] relates to Human papillomavirus type 16. Description: Inhibition of retrograde transport of HPV16 pseudovirus expressing HcRed reporter infected in SVG-A cells assessed as reduction in co-localization of viral capsid protein L1 and golgi protein TGN46 pre-incubated for 0.5 hrs with compound before viral infection for 1 hr followed by incubation with compound at 0.05 mM for 16 hrs by proximity ligation assay. It counts as functional, organism-based. Particulars: Human papillomavirus 16.

Test [8] relates to JC polyomavirus. Put plainly: Potency index, ratio of IC50 for Retro-2(cycl) to IC50 for test compound against JC polyomavirus Mad1-SVEdelta infected in SVG-A cells assessed as reduction in viral infectivity pre-incubated for 0.5 hrs with compound before viral infection for 72 hrs by flow cytometry. In kind it is functional.

As usually defined, the IC50 is the point on the concentration scale where inhibition reaches its midpoint.

Regarding `Cc1ccc(C2Nc3ccccc3C(=O)N2c2ccccc2)s1` (racemic), the IC50 was 160 µM in test [1] and 54 µM in the test with JC polyomavirus [4]. Also, the inhibition entry (in test [2]; with JC polyomavirus [3]) was “Active” in each case. The Activity in the test on JC polyomavirus [5] worked out at 57.5%.

Turning to `CCc1ccc(-c2nc3ccccc3c(=O)n2Cc2ccc(F)cc2)s1`, the Activity in the test with JC polyomavirus [5] is listed as 63.3%.

Regarding `CCCCN1C(=O)c2ccccc2NC1c1ccc(CC)s1` (racemic), in the test with JC polyomavirus [5], the Activity was determined as 42.4%.

As to `CCc1ccc(C2Nc3ccccc3C(=O)N2Cc2cccc([N+](=O)[O-])c2)s1` (racemic), the Activity with JC polyomavirus [5] was 44.5%.

Take `CCc1ccc(C2Nc3ccccc3C(=O)N2Cc2cccc(OC)c2)s1` (racemic): the Activity in the test with JC polyomavirus [5] is on record as 27.5%.

Take `Cc1ccc(C2Nc3ccccc3C(=O)N2c2ccccc2)o1` (racemic): in the test on JC polyomavirus [5], the Activity is on record as 64.4%.

`CCc1ccc(C2Nc3ccccc3C(=O)N2C2CCCCC2)s1` (racemic): the Activity in the test with JC polyomavirus [5] was determined as 45.7%.

On to `CCc1ccc(C2Nc3ccccc3C(=O)N2CCc2ccccc2)s1` (racemic), for which the Activity in the test with JC polyomavirus [5] is given as 50.4%.

In the case of `CCc1ccc(C2Nc3ccccc3C(=O)N2Cc2cccc3ccccc23)s1` (racemic), the Activity in the test with JC polyomavirus [5] was 14.5%.

Consider `Cc1csc(C2Nc3ccccc3C(=O)N2c2ccccc2)c1` (racemic), for which the Activity with JC polyomavirus [5] is recorded as 55.6%.

Regarding `CCc1ccc(C2Nc3ccccc3C(=O)N2c2ccccc2)s1` (racemic), in the test with JC polyomavirus [5], the Activity is given as 47.8%.

`CCCCNc1ccc2c(c1)C(=O)N(Cc1ccc(F)cc1)C(c1ccc(CC)s1)N2` (configuration not stated): the Activity with JC polyomavirus [5] amounted to 71%.

For `CCc1ccc(C2N(Cc3ccc(F)cc3)C(=O)c3ccccc3N2C)s1` (configuration not stated), the Activity in the test on JC polyomavirus [5] was 60%.

`CCc1ccc(C2Nc3ccccc3C(=O)N2Cc2ccccc2)s1` (racemic): the Activity with JC polyomavirus [5] was 13.3%.

Regarding `O=C1c2ccccc2NC(c2cccs2)N1c1ccccc1` (racemic), in the test on JC polyomavirus [5], the Activity is reported as 81.1%.

In the case of `CCc1ccc(C2Nc3ccc(C)cc3C(=O)N2Cc2ccc(F)cc2)s1` (racemic), the Activity with JC polyomavirus [5] amounted to 8.34%.

On to `O=C1c2ccccc2NC(c2ccco2)N1c1ccccc1` (racemic), for which the Activity in the test with JC polyomavirus [5] amounted to 69.9%.

In the case of `CCc1ccc(C2Nc3cc(F)ccc3C(=O)N2Cc2ccc(F)cc2)s1` (racemic), in the test on JC polyomavirus [5], the Activity was found to be 8.82%.

In the case of `O=C1c2ccccc2NC(c2ccc[nH]2)N1c1ccccc1` (racemic), the Activity in the test with JC polyomavirus [5] came out at 92.4%.

Take `CCc1ccc(C2NC(=O)c3ccccc3N2)s1` (racemic): the Activity with JC polyomavirus [5] is listed as 41.4%.

For `CCc1ccc(C2Nc3ccccc3C(=O)N2C(C)C)s1` (racemic), in the test with JC polyomavirus [5], the Activity is listed as 69.9%.

Regarding `CCCN1C(=O)c2ccccc2NC1c1ccc(CC)s1` (racemic), the Activity with JC polyomavirus [5] is 76.4%.

Turning to `CCc1ccc(C2Nc3ccc(Cl)cc3C(=O)N2Cc2ccc(F)cc2)s1` (racemic), in the test on JC polyomavirus [5], the Activity is 13.7%.

Consider `CCc1ccc(C2Nc3ccccc3C(=O)N2Cc2cccc(F)c2)s1` (racemic), for which, in the test on JC polyomavirus [5], the Activity is recorded as 14%.

For the compound `CCc1ccc(C2Nc3ccccc3C(=O)N2Cc2ccccc2OC)s1` (racemic), the Activity in the test on JC polyomavirus [5] amounted to 13.7%.

For the compound `CCc1ccc(C2Nc3ccccc3C(=O)N2Cc2ccc(OC)cc2OC)s1` (racemic), the Activity with JC polyomavirus [5] was found to be 16.4%.

Regarding `Cc1ccsc1C1Nc2ccccc2C(=O)N1c1ccccc1` (racemic), the Activity in the test with JC polyomavirus [5] amounted to 76.4%.

On to `CCc1ccc(C2Nc3ccccc3C(=O)N2Cc2ccc([N+](=O)[O-])cc2)s1` (racemic), for which, in the test on JC polyomavirus [5], the Activity was found to be 30.6%.

In the case of `CCc1ccc(C2Nc3cc(Cl)ccc3C(=O)N2Cc2ccc(F)cc2)s1` (racemic), the Activity with JC polyomavirus [5] worked out at 21.3%.

Regarding `O=C1c2ccccc2NC(c2cc3ccccc3s2)N1c1ccccc1` (racemic), in the test with JC polyomavirus [5], the Activity is listed as 95.3%.

With `CCc1ccc(C2Nc3cc(C)ccc3C(=O)N2Cc2ccc(F)cc2)s1` (racemic), the Activity in the test on JC polyomavirus [5] came to 67.1%.

Regarding `CCc1ccc(C2Nc3cccc(C)c3C(=O)N2Cc2ccc(F)cc2)s1` (racemic), the Activity in the test on JC polyomavirus [5] amounted to 10.2%.

Regarding `CCc1ccc(C2Nc3ccccc3C(=O)N2Cc2ccc(OC)cc2)s1` (racemic), the Activity with JC polyomavirus [5] is reported as 21.2%.

With `CCc1ccc(C2Nc3ccc(F)cc3C(=O)N2Cc2ccc(F)cc2)s1` (racemic), the half-maximal inhibitory concentration (IC50) was 24 µM in test [1] and 8.1 µM in the test with JC polyomavirus [4]. Also, the inhibition result (in the test on JC polyomavirus [6]; in test [7]) was “Active” in each case. For the same compound, the “Ratio IC50” value in the test with JC polyomavirus [8] is reported as 6.7. In addition, in the test with JC polyomavirus [5], the Activity came out at 4.45%.

For `CCc1ccc(C2Nc3c(C)cccc3C(=O)N2Cc2ccc(F)cc2)s1` (racemic), in the test on JC polyomavirus [5], the Activity was 44.5%.

With `CCc1ccc(C2Nc3ccccc3C(=O)N2Cc2ccc(F)cc2)s1` (racemic), the Activity in the test on JC polyomavirus [5] stood at 7.62%.

Regarding `CCc1ccc(C2Nc3ccccc3C(=O)N2[C@H](C)c2ccccc2)s1` (mixture of isomers), the Activity with JC polyomavirus [5] stood at 52.7%.

In the case of `CCc1ccc(C2Nc3ccccc3C(=O)N2[C@@H](C)c2ccccc2)s1` (mixture of isomers), the Activity in the test on JC polyomavirus [5] was found to be 32.4%.
